Data set [1] is described as follows: Toxicity in human subcutaneous preadipocytes assessed as decrease of C/EBPalpha expression at 3 uM after 18 days by RT-PCR analysis. The following applies: 432 h. Format: cell-based. In short, it runs like this: (§1)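 Differentiating preadipocytes were harvested at day 18. RNA from three plates was pooled and reverse transcribed, and qRT-PCR was run with 42 cycles of 94/55/72°C. Values were normalized to transferrin receptor or beta-actin by standard curve. Triplicates from three independent experiments.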

Data set [2] is described as follows: Toxicity in human subcutaneous preadipocytes assessed as decrease of mitochondrial DNA abundance at 0.1 uM after 30 days by RT-PCR analysis. Format: cell-based. The following applies: 720 h. In short, it runs like this: (§2)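 mtDNA content of differentiated preadipocytes at day 30 or 60 of drug exposure was measured by real-time quantitative PCR with human-specific primers. Absolute copy numbers came from serial dilutions of plasmid standards. Three independent experiments.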

Data set [3] in a line: Toxicity in human subcutaneous preadipocytes assessed as decrease of insulin-sensitizing adipokine expression at 0.1 uM after 30 days by RT-PCR analysis. Format: cell-based. The following applies: 720 h. The essentials:
(§3)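 Adiponectin mRNA at day 30 was measured by qRT-PCR normalized to transferrin receptor or beta-actin, using pooled RNA and cDNA. Triplicates from three independent experiments.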

Data set [4] is described as follows: Toxicity in human subcutaneous preadipocytes assessed as decrease of mitochondrial DNA copy number per cell at 0.1 uM after 60 days by RT-PCR analysis. Format: cell-based. More on the design: scale not given: the % may be the effect or the level left. The conditions noted are these: 1440 h. In short, it runs like this:
as §2

Data set [5] is described as follows: Toxicity in human subcutaneous preadipocytes assessed as decrease of cell cultures at 0.1 uM after 30 days using oil red O fluorescence staining by conventional fluorescence microscopy. Format: cell-based. The following applies: 720 h. The essentials: (§4)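 On day 30 of differentiation with drug present from day 0, cells were fixed in 10% formalin and stained with 0.21% oil red O. Staining was viewed by fluorescence and light microscopy. For quantification, dye was extracted with isopropanol and read at 495 nm, also adjusted for viable cell number. Five independent experiments.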

The nature of data set [6]: Toxicity in human subcutaneous preadipocytes assessed as effect on mitochondrial mass at 0.1 uM after 30 days using […] by flow cytometry analysis. The following applies: 720 h. In kind it is cell-based.
A short description of data set [7]: Toxicity in human subcutaneous preadipocytes assessed as decrease of C/EBPalpha expression at 0.1 uM after 18 days by RT-PCR analysis. Format: cell-based. The conditions noted are these: 432 h. The essentials: as §1
The nature of data set [8]: Toxicity in human subcutaneous preadipocytes assessed as cell death at 0.1 uM after 30 days using […]. The following applies: 720 h. In kind it is cell-based. In short, it runs like this: (§5)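 Trypan blue exclusion counted by microscopy at each medium change every fifth day during 30 days of drug exposure in differentiating pooled preadipocytes. Final viability was calculated by excluding the cumulative percentage of dead cells. Five independent experiments.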

Data set [9] has as its system Homo sapiens. The data set can be described thus: Inhibition of electron transport protein complex 5 in human subcutaneous preadipocytes at 0.1 uM after 30 to 60 days by photometric analysis. In kind it is cell-based. In short, it runs like this:
(§6)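 Pooled primary human abdominal subcutaneous preadipocytes induced to differentiate with drug (DMSO vehicle, ≤0.1%) added at day 0 and kept to day 30 or 60. Cells sonicated twice for 10 s; substrates added to lysates and conversion by complexes I+III, II+III, IV, V and citrate synthase read photometrically at 37°C. Three independent experiments.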

Data set [10] can be described thus: Toxicity in human subcutaneous preadipocytes assessed as decrease of cell viability measured every 5 days at 0.1 uM after 30 days using […]. Format: cell-based. The following applies: 720 h. In short, it runs like this: as §5
The nature of data set [11]: Toxicity in fully differentiated human subcutaneous preadipocytes assessed as cell death at 0.1 uM after 30 days using […]. The conditions noted are these: 720 h. In short, it runs like this:
as §5

Data set [12] concerns Homo sapiens. Description: Inhibition of electron transport protein complex 4 in human subcutaneous preadipocytes at 0.1 uM after 30 to 60 days by photometric analysis. In kind it is cell-based. The essentials:
as §6

The nature of data set [13]: Toxicity in human subcutaneous preadipocytes assessed as decrease of mitochondrial DNA abundance at 0.1 uM after 60 days by RT-PCR analysis. Format: cell-based. The conditions noted are these: 1440 h. The essentials:
as §2

Data set [14] is described as follows: Toxicity in human subcutaneous preadipocytes assessed as decrease of PPARgamma expression at 3 uM after 18 days by RT-PCR analysis. Format: cell-based. The conditions noted are these: 432 h. The essentials: as §1
Data set [15] in a line: Toxicity in human subcutaneous preadipocytes assessed as decrease of PPARgamma expression at 0.1 uM after 18 days by RT-PCR analysis. The conditions noted are these: 432 h. In kind it is cell-based. The essentials:
as §1

The test system of data set [16] is Homo sapiens. The data set can be described thus: Inhibition of citrate synthase in human subcutaneous preadipocytes at 0.1 uM after 30 to 60 days by photometric analysis. Format: cell-based. In short, it runs like this: as §6
The nature of data set [17]: Toxicity in human subcutaneous preadipocytes assessed as acquisition of adipocyte shape at 0.1 uM after 30 days using oil red O fluorescence staining by conventional fluorescence microscopy. Format: cell-based. The conditions noted are these: 720 h. In short, it runs like this:
as §4

Data set [18] can be described thus: Toxicity in human subcutaneous preadipocytes assessed as decrease of adiponectin expression at 0.1 uM after 30 days by ELISA. In kind it is cell-based. The conditions noted are these: 720 h. The essentials: (§7)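 Adiponectin secreted into the medium over days 25 to 30 of drug exposure in differentiating preadipocytes was measured by sandwich ELISA of culture supernatant. Three independent experiments.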
On the technique in general: ELISA stands for enzyme-linked immunosorbent assay.

The test system of data set [19] is Homo sapiens. Description: Inhibition of electron transport protein complex 1/3 in human subcutaneous preadipocytes at 0.1 uM after 30 to 60 days by photometric analysis. In kind it is cell-based. In short, it runs like this: as §6
The nature of data set [20]: Toxicity in human subcutaneous preadipocytes assessed as triacylglyceride droplets at 0.1 uM after 30 days using oil red O fluorescence staining by conventional fluorescence microscopy. The following applies: 720 h. Format: cell-based. The essentials:
(§8)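 Preadipocytes were differentiated with a hormone cocktail (IBMX for the first 7 days, dexamethasone, insulin, indomethacin; high-glucose DMEM for days 0–18), with drug or vehicle present from day 0 to day 30. Cells were fixed in 10% formalin, stained with 0.21% oil red O in 60% isopropanol, and imaged by fluorescence microscopy. Quantification was by isopropanol extraction at 495 nm, optionally adjusted for viable cells.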

Data set [21] can be described thus: Toxicity in human subcutaneous preadipocytes assessed as effect on mitochondrial membrane potential at 0.1 uM after 30 days using JC-1 red/green fluorescence dye by flow cytometry analysis. Format: cell-based. The conditions noted are these: 720 h. In short, it runs like this: (§9)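 Pooled primary human subcutaneous preadipocytes (passage ≤4) were differentiated with drug or DMSO vehicle from day 0 and cultured 30 days. Staining with the JC-1 kit was followed by flow cytometry, and the JC-1 red/green fluorescence intensity ratio was used as the membrane potential read-out. CCCP served as the depolarization control. Three independent experiments, means ± SEM.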

Data set [22] concerns Homo sapiens. The data set can be described thus: Inhibition of electron transport protein complex 2/3 in human subcutaneous preadipocytes at 0.1 uM after 30 to 60 days by photometric analysis. Format: cell-based. In short, it runs like this: as §6
A short description of data set [23]: Toxicity in human subcutaneous preadipocytes assessed as decrease of C/EBPalpha expression at 6 uM after 18 days by RT-PCR analysis. Format: cell-based. Set-up: scale not given: the % may be the effect or the level left. The following applies: 432 h. In short, it runs like this:
as §1

Data set [24] in a line: Toxicity in human subcutaneous preadipocytes assessed as decrease of cell viability measured every 5 days at 6 uM after 30 days using […]. In kind it is cell-based. The following applies: 720 h. In short, it runs like this: as §5
Data set [25] can be described thus: Toxicity in human subcutaneous preadipocytes assessed as decrease of cell cultures at 6 uM after 30 days using oil red O fluorescence staining by conventional fluorescence microscopy. In kind it is cell-based. The conditions noted are these: 720 h. In short, it runs like this: as §4
A short description of data set [26]: Toxicity in human subcutaneous preadipocytes assessed as effect on mitochondrial membrane potential at 6 uM after 30 days using JC-1 red/green fluorescence dye by flow cytometry analysis. In kind it is cell-based. The following applies: 720 h. The essentials:
as §9
A general note: In flow cytometry, cells or beads pass a laser one at a time.

Data set [27] can be described thus: Toxicity in human subcutaneous preadipocytes assessed as triacylglyceride droplets at 6 uM after 30 days using oil red O fluorescence staining by conventional fluorescence microscopy. In kind it is cell-based. The conditions noted are these: 720 h. In short, it runs like this:
as §8

The nature of data set [28]: Toxicity in human subcutaneous preadipocytes assessed as effect on mitochondrial mass at 6 uM after 30 days using […] by flow cytometry analysis. In kind it is cell-based. The conditions noted are these: 720 h.
Data set [29] can be described thus: Toxicity in human subcutaneous preadipocytes assessed as cell death at 6 uM after 30 days using […]. Format: cell-based. The conditions noted are these: 720 h. The essentials:
as §5

Data set [30] in a line: Toxicity in human subcutaneous preadipocytes assessed as decrease of insulin-sensitizing adipokine expression at 6 uM after 30 days by RT-PCR analysis. The conditions noted are these: 720 h. Format: cell-based. In short, it runs like this:
as §3

The nature of data set [31]: Toxicity in human subcutaneous preadipocytes assessed as decrease of mitochondrial DNA abundance at 6 uM after 30 days by RT-PCR analysis. In kind it is cell-based. The following applies: 720 h. In short, it runs like this:
as §2

Data set [32] has as its system Homo sapiens. The data set can be described thus: Inhibition of electron transport protein complex 1/3 in human subcutaneous preadipocytes at 6 uM after 30 to 60 days by photometric analysis. Format: cell-based. In short, it runs like this:
as §6

The test system of data set [33] is Homo sapiens. Description: Inhibition of electron transport protein complex 5 in human subcutaneous preadipocytes at 6 uM after 30 to 60 days by photometric analysis. In kind it is cell-based. The essentials:
as §6

Data set [34] in a line: Toxicity in human subcutaneous preadipocytes assessed as acquisition of adipocyte shape at 6 uM after 30 days using oil red O fluorescence staining by conventional fluorescence microscopy. Format: cell-based. The conditions noted are these: 720 h. The essentials: as §4
For data set [35], the system named is Homo sapiens. The data set can be described thus: Inhibition of electron transport protein complex 4 in human subcutaneous preadipocytes at 6 uM after 30 to 60 days by photometric analysis. Format: cell-based. The essentials: as §6
Data set [36] can be described thus: Toxicity in fully differentiated human subcutaneous preadipocytes assessed as cell death at 6 uM after 30 days using […]. The conditions noted are these: 720 h. In short, it runs like this:
as §5

The nature of data set [37]: Toxicity in human subcutaneous preadipocytes assessed as decrease of adiponectin expression at 6 uM after 30 days by ELISA. Format: cell-based. The following applies: 720 h. In short, it runs like this:
as §7

In data set [38] the test system is Homo sapiens. Description: Inhibition of electron transport protein complex 2/3 in human subcutaneous preadipocytes at 6 uM after 30 to 60 days by photometric analysis. In kind it is cell-based. The essentials:
as §6

Data set [39] can be described thus: Toxicity in human subcutaneous preadipocytes assessed as decrease of PPARgamma expression at 6 uM after 18 days by RT-PCR analysis. Format: cell-based. More on the design: scale not given: the % may be the effect or the level left. The conditions noted are these: 432 h. The essentials: as §1
In data set [40] the test system is Homo sapiens. Description: Inhibition of citrate synthase in human subcutaneous preadipocytes at 6 uM after 30 to 60 days by photometric analysis. In kind it is cell-based. In short, it runs like this:
as §6

The structures appear in SMILES notation. The source made the active and inactive calls. No cut-off for these calls is given here.

Consider `Nc1ccn([C@H]2CC[C@@H](CO)O2)c(=O)n1` [ZALCITABINE], for which the Activity result in data set [1] is on record as “Non-toxic”; in data set [2], “Toxic”; in data set [3], “Non-toxic”; in data set [4], 50%; in [5], “Toxic”; in data set [6] it was “Non-toxic”. In addition, the Activity entry in data set [7] is “Non-toxic”; in data set [8], “Toxic”; in data set [10], “Toxic”; in [11], “Toxic”; in data set [13] it was “Toxic”; in [14], “Non-toxic”. Further, the Activity result in data set [15], in [17], in [18], in data set [20] and in [21] was “Non-toxic” throughout. Also, the inhibition result with Homo sapiens [9], with Homo sapiens [12], in the data set on Homo sapiens [16], in the data set on Homo sapiens [19] and with Homo sapiens [22] was “inactive” in each case.
On to `Cc1cn([C@H]2C[C@H](N=[N+]=[N-])[C@@H](CO)O2)c(=O)[nH]c1=O` [ZIDOVUDINE], for which the Activity in [23] was 40%; in data set [24], “Toxic”; in data set [25] it was “Toxic”; in data set [26] it was “Non-toxic”; in data set [27], “Non-toxic”; in data set [28] it was “Non-toxic”. The Activity result in data set [29] is recorded as “Toxic”; in [30], “Non-toxic”; in [31], “Non-toxic”; in data set [34] it was “Non-toxic”; in data set [36], “Toxic”; in data set [37] it was “Non-toxic”. Moreover, the Activity in [39] worked out at 40%. Moreover, the inhibition entry in the data set on Homo sapiens [32], with Homo sapiens [33], in the data set on Homo sapiens [35], in the data set with Homo sapiens [38] and with Homo sapiens [40] was “inactive” each time.

For the origin of these results see ChEMBL document CHEMBL1687753, “Mitochondrial DNA depletion and respiratory chain activity in primary human subcutaneous adipocytes treated with nucleoside analogue reverse transcriptase inhibitors” (Antimicrob Agents Chemother, 2010).
